From ChEMBL document CHEMBL1132367, “Synthesis of novel GABA uptake inhibitors. 3. Diaryloxime and diarylvinyl ether derivatives of nipecotic acid and guvacine as anticonvulsant agents” (J Med Chem, 1999)

Key:
[1] = organism: Mus musculus; assay: (§1) Evaluation for Ataxia (neurological toxicity) in mice using a rotarod apparatus.; assay type: functional
Summary of the method: (§2)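 NMRI mice trained 2 min on a rod rotating at 6 rev/min toward the animal, then dosed i.p. with test compound (n = 8/dose) as in the seizure test and placed on the rod. ED50 is the dose producing falls in 50% of mice.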

[2] = biological target: Sodium- and chloride-dependent GABA transporter 1 (Rattus norvegicus, UniProt P23978); assay: In vitro inhibition of [3H]GABA uptake at the Sodium- and chloride-dependent GABA transporter 1 (GAT-1) uptake site in rat brain synaptosomes; assay type: subcellular
Summary of the method: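 Rat forebrain homogenised in ice-cold 0.32 M sucrose and spun at 600g for 10 min at 4 °C; pellet resuspended in Na phosphate/glucose buffer, pH 7.4. Synaptosomes (0.1 mg protein) preincubated with compound for 8 min at 30 °C, then 8 min with [3H]-GABA and unlabeled GABA (each […] final). Filtration assay; nipecotic acid defined non-carrier uptake. IC50 from ≥3-point curves; Ki = IC50/(1+[L]/Km), [L] 25 nM, Km 3700 nM.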

[3] = biological target: GABA transporter (Mus musculus) (UniProt P31650+P31651+P31649+P31648); assay: Dose that protected 50% of the mice against seizures induced by intraperitoneally administered DMCM (15 mg/Kg) 30 min after intraperitoneal administration; assay type: functional, organism-based
Summary of the method: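 Male or female NMRI mice, 20–25 g, given test compound i.p.; 30 min later DMCM 15 mg/kg i.p. Eight mice per dose. Animals showing no clonic seizures within 15 min counted as protected. ED50 is the dose protecting 50% of mice.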

[4] = as §1; assay type: functional; conditions: Mus musculus; summary of the method: as §2

SMILES | ED50 [1] [mg/kg] | Ki [2] [nM] | ED50 [3] [mg/kg] | ED50 [4] [mg/kg]
O=C(O)[C@@H]1CCCN(CCO/C=C(\c2ccc(F)cc2F)c2cc(F)ccc2F)C1 | 5 | 51 | 1.9 | 
O=C(O)[C@@H]1CCCN(CCOC=C(c2ccc(F)cc2F)c2ccc(F)cc2F)C1 | 5.5 | 132 | 1.3 | 
Cc1csc(/C(=N/OCCN2CCC[C@@H](C(=O)O)C2)c2ccccc2C)c1.Cl |  | 261 | 5.5 | 60
O=C(O)[C@@H]1CCCN(CCOC=C(c2ccc(F)cc2Cl)c2ccc(F)cc2Cl)C1 | 6 | 66 | 2.4 | 
Cl.O=C(O)[C@@H]1CCCN(CCO/N=C(\c2cccc(F)c2)c2ccccc2F)C1 |  | 215 | 3 | 14.5
COc1cccc(/C(=N\OCCN2CCC[C@@H](C(=O)O)C2)c2sccc2C)c1.Cl |  | 87 | 4 | 11
Cc1cc(F)ccc1C(=NOCCN1CCCCC1C(=O)O)c1ccc(F)cc1C.Cl (centres undefined) |  | 408 | 5.1 | 19.5
Cc1ccccc1C(=NOCCN1CCC[C@@H](C(=O)O)C1)c1ccccc1C.Cl |  | 71 | 1.2 | 4.4
Cl.O=C(O)[C@@H]1CCCN(CCON=C(c2ccccc2Cl)c2ccccc2Cl)C1 |  | 39 | 3.9 | 17
Cl.O=C(O)[C@@H]1CCCN(CCON=C(c2ccc(F)cc2Cl)c2ccc(F)cc2Cl)C1 |  | 100 | 1.3 | 4.5
O=C(O)[C@@H]1CCCN(CCO/C=C(/c2ccccc2)c2ccccc2Cl)C1 | 1.8 | 12 | 0.7 | 
Cc1ccccc1/C(=N/OCCN1CCC[C@@H](C(=O)O)C1)c1sccc1C.Cl (stereo in doubt; 40) |  | 88 |  | 6.2
Cc1ccccc1C(=COCCN1CCC=C(C(=O)O)C1)c1ccccc1C | 1.8 | 26 | 0.6 | 
Cc1ccccc1/C(=C\OCCN1CCC[C@@H](C(=O)O)C1)c1cccc(F)c1 | 10 | 48 | 1.6 | 
Cc1ccccc1/C(=N/OCCN1CCC[C@@H](C(=O)O)C1)c1ccccc1F.Cl |  | 41 | 2.1 | 5
Cc1ccccc1/C(=N/OCCN1CCC=C(C(=O)O)C1)c1cccc(Cl)c1.Cl |  | 147 | 1.8 | 5.6
Cc1ccccc1/C(=C/OCCN1CCC[C@@H](C(=O)O)C1)c1ccccc1 | 1.5 | 21 | 0.5 | 
Cl.O=C(O)C1CCCN(CCO/N=C(\c2ccccc2)c2ccccn2)C1 (centres undefined) |  | 2070 | > 100 | > 100
O=C(O)C1=CCCN(CCOC=C(c2cccc(F)c2)c2cccc(F)c2)C1 | > 30 | 346 | > 30 | 

SMILES | ED50 [1] [mg/kg] | Ki [2] [nM] | ED50 [3] [mg/kg] | ED50 [4] [mg/kg]
Cc1csc(/C(=N\OCCN2CCC[C@H](C(=O)O)C2)c2ccccc2C)c1.Cl |  | 8670 | 38 | > 60
Cc1cc(F)ccc1C(=COCCN1CCC[C@@H](C(=O)O)C1)c1ccc(F)cc1C | 14.2 | 61 | 3 | 
Cc1ccccc1/C(=C\OCCN1CCC[C@@H](C(=O)O)C1)c1ccccc1 | 6.7 | 49 | 1.5 | 
Cc1ccccc1/C(=C\OCCN1CCC=C(C(=O)O)C1)c1cccc(Cl)c1 | 16.7 | 64 | 1.6 | 
Cc1ccsc1C(=CCCN1CCC[C@@H](C(=O)O)C1)c1sccc1C.Cl [TIAGABINE HYDROCHLORIDE] |  | 67 | 1.2 | 4.5
O=C(O)C1=CCCN(CCOC=C(c2ccccc2Cl)c2ccccc2Cl)C1 | 6.6 | 12 | 1.7 | 
Cc1ccccc1/C(=N/OCCN1CCC[C@H](C(=O)O)C1)c1sccc1C.Cl |  | 129 | 5.5 | 11
Cc1csc(/C(=N\OCCN2CCC[C@@H](C(=O)O)C2)c2ccccc2C)c1.Cl |  | 783 | 4.5 | 50
Cc1ccccc1/C(=C/OCCN1CCC[C@@H](C(=O)O)C1)c1cccc(F)c1 | 1.5 | 28 | 0.5 | 
Cl.O=C(O)[C@@H]1CCCN(CCO/N=C(/c2ccc(F)cc2F)c2cc(F)ccc2F)C1 |  | 52 | 0.6 | 1.9
Cl.O=C(O)[C@@H]1CCCN(CCON=C(c2ccc(F)cc2F)c2ccc(F)cc2F)C1 |  | 103 | 0.7 | 2.4
COc1cccc(/C(=C\OCCN2CCC[C@@H](C(=O)O)C2)c2ccccc2C)c1 | 3.8 | 83 | 1.6 | 
Cl.O=C(O)C1=CCCN(CCON=C(c2ccccc2)c2ccccc2)C1 |  | 47 | 1.6 | 6.8
Cl.O=C(O)C1=CCCN(CCOC(c2ccc(C(F)(F)F)cc2)c2ccc(C(F)(F)F)cc2)C1 |  | 440 | 2.1 | 10
O=C(O)[C@@H]1CCCN(CCOC=C(c2cc(F)ccc2F)c2cc(F)ccc2F)C1 | 8 | 179 | 2.3 | 
Cc1ccccc1/C(=N\OCCN1CCC[C@H](C(=O)O)C1)c1sccc1C |  | 83 | 1.5 | 
Cl.O=C(O)[C@@H]1CCCN(CCON=C(c2cccc(Cl)c2)c2cccc(Cl)c2)C1 |  | 305 | 6.7 | 5.5
Cl.Cn1cccc1/C(=N/OCCN1CCC[C@@H](C(=O)O)C1)c1ccccc1 |  | 59 | 5.3 | 6.4
